Experimental data: ChEMBL document CHEMBL4414612, “Synthesis and Pharmacological Evaluation of 1-Phenyl-3-Thiophenylurea Derivatives as Cannabinoid Type-1 Receptor Allosteric Modulators” (J Med Chem, 2019)
In brackets after ≈: the same amount, converted by molar mass. Activity calls are given as the source filed them. The calls are words filed in the database; no cut-off is given here.

Assays:
[1] = target: T1, Cannabinoid receptor 2 (Homo sapiens, UniProt P34972); experiment: (§1) Antagonist activity at human CB2 receptor expressed in CHO cells co-expressing Galpha16 assessed as inhibition of EC80 CP55,940-induced calcium mobilization preincubated for 15 mins followed by […] addition measured at 1 sec interval for 90 secs by calcium-5 dye based FLIPR assay; type: functional, cell-based
T1 sequence (P34972 whole entry): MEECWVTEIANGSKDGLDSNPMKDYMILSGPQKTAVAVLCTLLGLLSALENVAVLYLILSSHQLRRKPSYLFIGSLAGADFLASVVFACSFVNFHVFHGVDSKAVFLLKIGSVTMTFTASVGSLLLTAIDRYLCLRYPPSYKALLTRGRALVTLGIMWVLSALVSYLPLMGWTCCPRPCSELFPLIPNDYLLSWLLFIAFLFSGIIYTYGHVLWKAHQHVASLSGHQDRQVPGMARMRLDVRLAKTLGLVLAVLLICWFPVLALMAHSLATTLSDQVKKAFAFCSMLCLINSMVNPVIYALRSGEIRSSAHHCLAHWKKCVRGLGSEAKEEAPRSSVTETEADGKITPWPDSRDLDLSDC
Method in brief: (§2)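 CB2 antagonist mode in stable human CB2-CHO-RD-HGA16 cells. Cells were dye-loaded, then pretreated with compound for 15 min at 37 °C. CP55,940 was added at its EC80 at the 10 s point, and calcium fluorescence was recorded every 1 s over 90 s.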

[2] = target: T2, Cannabinoid receptor 1 (Homo sapiens, UniProt P21554); experiment: Agonist activity at human CB1 receptor expressed in CHO-RD-HGA16 cells co-expressing Galpha16 assessed as suppression stimulation of calcium mobilization incubated for 45 mins by Calcium 5 dye based FLIPR assay relative to CP55,940; type: functional, cell-based
T2 sequence (P21554 whole entry): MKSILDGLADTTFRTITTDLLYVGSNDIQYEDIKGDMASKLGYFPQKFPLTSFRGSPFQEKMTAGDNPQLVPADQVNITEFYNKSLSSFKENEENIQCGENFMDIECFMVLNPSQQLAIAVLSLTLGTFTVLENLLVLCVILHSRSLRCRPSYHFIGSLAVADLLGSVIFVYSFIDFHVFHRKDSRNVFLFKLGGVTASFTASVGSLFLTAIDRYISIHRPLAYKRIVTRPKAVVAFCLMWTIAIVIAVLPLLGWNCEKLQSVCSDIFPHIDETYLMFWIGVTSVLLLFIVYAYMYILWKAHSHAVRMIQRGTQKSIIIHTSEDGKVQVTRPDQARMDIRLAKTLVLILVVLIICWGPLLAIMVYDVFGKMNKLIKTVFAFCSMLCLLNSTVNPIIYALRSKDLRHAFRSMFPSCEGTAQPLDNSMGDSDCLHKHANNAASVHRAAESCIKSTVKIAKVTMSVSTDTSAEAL
Method in brief: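 CHO-RD-HGA16 cells stably expressing human CB1 (with Galpha16), plated overnight and loaded with Calcium 5 dye for 45 min at 37 °C. […] Compound was added by the FLIPR Tetra at the 10 s point as a single concentration, and fluorescence (485/525 nm) was read every 1 s for 90 s. RFU were expressed as % of CP55,940 Emax.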

[3] = target: T1, Cannabinoid receptor 2; experiment: Agonist activity at human CB2 receptor expressed in CHO cells co-expressing Galpha16 assessed as increase in calcium mobilization at 10 uM measured at 1 sec interval for 90 secs by calcium-5 dye based FLIPR assay relative to CP55,940; type: functional, cell-based
[4] = target: T1, Cannabinoid receptor 2; experiment: as §1, with “mobilization at 10 uM” for “mobilization”, “assay relative to CP55,940” for “assay”; type: functional, cell-based; method in brief: as §2
[5] = target: T2, Cannabinoid receptor 1; experiment: Inverse agonist activity at human CB1 receptor expressed in HEK293 cell membranes assessed as suppression of [35S]GTPgammaS binding at 10 uM incubated for 60 mins by scintillation counting method; settings: hek293, 1 h
Method in brief: (§3)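 Inverse agonism on human CB1-HEK293 membranes: compounds were incubated 60 min with 0.1 nM [35S]GTPγS and 30 µM GDP, with no CP55,940 present. Buffer was Tris/MgCl2/EGTA pH 7.4 with 0.5% BSA, at 30 °C. Binding was read by filtration and scintillation counting and normalized to basal (vehicle = 0%).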

[6] = target: T3, Cannabinoid receptor 1 (Mus musculus, UniProt P47746); experiment: Allosteric modulator activity at CB1 receptor in mouse cerebellar membranes assessed as suppression of 1 uM CP55,940-induced [35S]GTPgammaS binding incubated for 60 mins by scintillation counting method; type: functional, cell membranes, Cerebellum, Membrane
T3 sequence (P47746 whole entry): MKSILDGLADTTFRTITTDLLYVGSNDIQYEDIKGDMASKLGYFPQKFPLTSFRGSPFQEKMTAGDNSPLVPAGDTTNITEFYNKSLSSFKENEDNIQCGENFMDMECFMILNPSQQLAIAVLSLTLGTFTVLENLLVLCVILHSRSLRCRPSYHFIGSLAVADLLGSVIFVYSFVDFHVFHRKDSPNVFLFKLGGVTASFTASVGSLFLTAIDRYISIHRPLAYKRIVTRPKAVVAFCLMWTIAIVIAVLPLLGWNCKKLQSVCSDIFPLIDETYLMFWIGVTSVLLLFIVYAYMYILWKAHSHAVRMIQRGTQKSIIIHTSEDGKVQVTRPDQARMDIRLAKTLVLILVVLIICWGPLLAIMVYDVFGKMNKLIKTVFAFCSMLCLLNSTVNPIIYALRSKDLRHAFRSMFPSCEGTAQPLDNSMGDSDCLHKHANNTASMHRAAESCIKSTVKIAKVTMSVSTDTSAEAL

[7] = target: T2, Cannabinoid receptor 1; experiment: Allosteric modulator activity at human CB1 receptor expressed in CHO-RD-HGA16 cells co-expressing Galpha16 assessed as suppression of 100 nM CP55,940-induced calcium mobilization pre-incubated for 15 mins by Calcium 5 dye based FLIPR assay; type: functional, cell-based
[8] = target: T2, Cannabinoid receptor 1; experiment: Allosteric modulator activity at human CB1 receptor expressed in HEK293 cell membranes assessed as suppression of 100 nM CP55,940-induced [35S]GTPgammaS binding incubated for 60 mins by scintillation counting method; type: functional
[9] = Half life in rat liver microsomes; type: ADME, Microsome
Method in brief: (§4)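 Rat liver microsomes (0.5 mg/mL protein) in 100 mM potassium phosphate pH 7.4 at 37 °C with 1 mM NADPH. Samples were taken at 0, 5, 15, 30 and 45 min, quenched with cold acetonitrile containing internal standards, and analysed by LC/MS/MS. Half-life and clearance were calculated; two independent experiments in duplicate.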

[10] = target: T2, Cannabinoid receptor 1; experiment: Inverse agonist activity at human CB1 receptor expressed in HEK293 cell membranes assessed as suppression of [35S]GTPgammaS binding up to 10 uM incubated for 60 mins by scintillation counting method; settings: hek293, 1 h; method in brief: as §3
[11] = Half life in rat liver microsomes in presence of NADPH by LC-MS/MS analysis; type: ADME, Microsome; method in brief: as §4
[12] = Clearance in rat liver microsomes in presence of NADPH incubated up to 45 mins by LC-MS/MS analysis; type: ADME, Microsome; method in brief: as §4
[13] = Kinetic solubility in phosphate buffer at 400 uM incubated for 2 hrs by LC-MS/MS analysis; type: physicochemical; settings: read-out: Kinetic_solubility
Method in brief: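 A 20 mM DMSO stock was diluted into phosphate buffer to a targeted 400 µM and vortexed 2 h at room temperature. Three independent experiments in duplicate.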

[14] = Apparent permeability from apical to basolateral side in MDCK-MDR1 cells incubated up to 90 mins by LC-MS/MS analysis; type: ADME, cell-based, Canis lupus familiaris; settings: dog
Method in brief: (§5)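 MDCK-MDR1 cells were grown 3 days on Transwell supports and preincubated 30 min at 37 °C in HBSS with 10 mM HEPES and 0.25% BSA, pH 7.4, with TEER checked. Test article (10 µM) was added to the apical (A-to-B) or basolateral (B-to-A) donor side at 37 °C with light agitation. Receiver samples were taken at 30, 60 and 90 min for LC-MS/MS. Papp = (dQ/dt)/(A·Ci·60).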

[15] = Apparent permeability from basolateral to apical side in MDCK-MDR1 cells incubated up to 90 mins by LC-MS/MS analysis; type: ADME, cell-based, Canis lupus familiaris; settings: dog; method in brief: as §5
[16] = Efflux ratio from basolateral to apical side over apical to basolateral side in MDCK-MDR1 cells incubated up to 90 mins by LC-MS/MS analysis; type: ADME, cell-based, Canis lupus familiaris; settings: dog
[17] = system: Rattus norvegicus; experiment: Suppression of drug-induced cocaine-seeking behavior in Sprague-Dawley rat assessed as effect on active responses at 10 mg/kg, ip pretreated 10 mins prior to priming injection of cocaine administered immediately before the start of the reinstatement session; type: functional, organism-based
[18] = system: Rattus norvegicus; experiment: Suppression of drug-induced cocaine-seeking behavior in Sprague-Dawley rat assessed as effect on inactive responses at 10 mg/kg, ip pretreated 10 mins prior to priming injection of cocaine administered immediately before the start of the reinstatement session; type: functional, organism-based
[19] = target: T3, Cannabinoid receptor 1; experiment: Allosteric modulator activity at CB1 receptor in mouse cerebellar membranes assessed as suppression of 100 nM CP55,940-induced [35S]GTPgammaS binding incubated for 60 mins by scintillation counting method; type: functional, cell membranes, Cerebellum, Membrane
[20] = target: T2, Cannabinoid receptor 1; experiment: Displacement of [3H]CP55,940 from human CB1 receptor
[21] = target: T3, Cannabinoid receptor 1; experiment: Allosteric antagonist activity at mouse CB1 receptor by GTPgammaS assay; type: functional
Method in brief: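 Cerebellar membranes from male ICR mice (6-8 weeks), preincubated 10 min with adenosine deaminase (3 units/ml) in Tris/MgCl2/EGTA buffer, pH 7.4. Membranes (10 µg) pre-equilibrated 30 min with modulator, CP55,940 (100 nM; some also at 1 µM), 30 µM GDP and 0.5% BSA, then 0.1 nM [35S]GTPγS for 60 min at 30 °C.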

| Structure (SMILES) | IC50 [1] [nM] | Emax [3] [%] | inhibition [4] [%] | inhibition (INH) [5] | IC50 [7] [nM] | other results |
| --- | --- | --- | --- | --- | --- | --- |
| O=C(Nc1ccc(Cl)cc1)N[C@H]1C[C@H]1c1ccccc1 (relative stereo) | > 10000 | < 10 | < 50 | Active | – | Emax [2]: < 30% |
| O=C(Nc1ccc(Cl)cc1)N[C@H]1C[C@@H]1c1ccccc1 (relative stereo) | > 10000 | < 10 | < 50 | Active | – | Emax [2]: < 30% |
| CN(C)c1cccc(-c2ccc(NC(=O)Nc3ccc(Cl)cc3)s2)c1 | > 10000 | < 10 | < 50 | Active | – | IC50 [6]: 2570 nM |
| O=C(Nc1ccc(Cl)cc1)Nc1cccc(-c2ccccc2)n1 | > 10000 | < 10 | < 50 | Active | 3530 | IC50 [8]: > 10000 nM |
| O=C(Nc1ccc(Cl)cc1)Nc1cccc(-c2ccc(F)cc2)c1 | – | – | – | – | – | half-life ([9]; liver microsomes): > 300 min |
| O=C(Nc1ccc(Cl)cc1)Nc1ccc(-c2ccccc2)s1 | > 10000 | < 10 | < 50 | – | 6.8 | inhibition (INH) [10]: Not Active; t1/2 ([11]; microsomes): 65 min; CLH ([12]; microsomes, […]): 22.2 µL/min/mg; solubility kinetic at 2 h, 400 µM [13]: 1.5 µM (≈ 0.493 µg/mL); Papp [14]: 1.6 ×10⁻⁶ cm/s; Papp [15]: 1.1 ×10⁻⁶ cm/s; Ratio [16]: 0.7; Activity [17]: inactive; Activity [18]: inactive |
| O=C(Nc1ccc(Cl)cc1)Nc1ccnc(-c2ccccc2)c1 | > 10000 | < 10 | < 50 | Active | 233 | IC50 [8]: 2770 nM |
| O=C(Nc1ccc(Cl)cc1)Nc1cc(-c2ccccc2)cs1 | > 10000 | < 10 | < 50 | Active | – | IC50 [19]: 776 nM |
| O=C(Nc1ccc(Cl)cc1)Nc1cccc(-c2ccc[nH]2)c1 | – | – | – | – | – | Kd [20]: 1.4 nM |
| O=C(Nc1ccc(Cl)cc1)Nc1cc(-c2ccccc2)ccn1 | > 10000 | < 10 | < 50 | Active | 156 | IC50 [8]: > 10000 nM; IC50 [19]: > 10000 nM |
| O=C(Nc1ccc(Cl)cc1)Nc1cccc(-c2cccc(N3CCCC3)n2)c1 | > 10000 | – | < 50 | Active | – | IC50 [21]: 115 nM; t1/2 ([9]; microsomes): 13 min; IC50 [19]: 288 nM; Emax [2]: < 30%; pIC50 [6]: 6.91; half-life ([11]; liver microsomes): 13.4 min; microsomal CLint at […] ([12]; liver microsomes, read-out: CLH): 114 µL/min/mg; solubility kinetic at 2 h, 400 µM [13]: < 0.5 µM; Papp [14]: 2.6 ×10⁻⁶ cm/s; Papp [15]: 2.2 ×10⁻⁶ cm/s |
